Source: PubChem BioAssay (Broad Institute)
ERAP1 HTS inh: inhibitors of human ERAP1 aminopeptidase; recombinant ERAP1, Leu-AMC fluorescence, 60 min; inhibition, % at 10.7 µM; 340,000 compounds, 0.15% hits; AID 652197;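 active = mean replicate inhibition of at least 30%, or all replicates individually reaching that 30% level; inactive = mean below 30% and not every replicate reaching it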;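 note: 0% = neutral control wells and 100% = L-leucinethiol positive control wells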
HIV Env fusion: blocks HIV Env-driven cell-cell fusion; HeLa-JRFL Env/CEM21 cell fusion, luciferase; inhibition, % at 12.3 µM; 360,000 compounds, 1.1% hits; AID 651610;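 active = mean replicate inhibition score of at least 50 and every replicate individually at or above 50; inconclusive = only one of the two criteria met; inactive = mean below 50 and not all replicates reaching 50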;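 note: 0% = plate neutral controls and 100% = maraviroc near 300 nM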
esBAF inh: blocks esBAF chromatin remodeling in mouse ES cells; AID 602393; 350,000 compounds, 2% hits; reporter increase, % at 12.5 µM; Bmi1-luciferase knock-in reporter, 24 h; 100% = twice the neutral-well signal; in the data active = activation above about 40%; inconclusive = no clear call, values can overlap the other calls;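 note: 0% = median of the plate's neutral control wells and 100% = double that signal; a rise in the Bmi1 reporter signal indicates esBAF inhibition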
MITF act: MITF TRPM1 promoter activation in melanoma cells; SK-MEL-5 TRPM1-promoter luciferase, 24 h; % of positive control, neutral wells = 0; activation, % at 12.5 µM; 300,000 compounds, 0.75% hits;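 active = mean activation of at least 80% with every replicate also reaching 80%; inconclusive = mean reaches 80% but some replicate falls short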;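 note: 0% = neutral control wells and 100% = parthenolide positive control wells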
Cneo AK release: Cryptococcus neoformans lysis via adenylate kinase release; C. neoformans lysis, adenylate kinase release luminescence, 4 h; normalised: neutral wells 0, clomiphene wells 100; lysis activity, % at 15 µM; 360,000 compounds, 0.2% hits; AID 651654;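 active = mean lysis activity across replicates of at least 80%, whatever share of replicates individually reach that level; inactive = mean lysis activity below 80%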
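Test system: log-phase Cryptococcus neoformans yeast cells. Input: 5 × 10^6 yeast cells/mL. Medium: fresh YPD growth medium. Doses: single dose. Incubation: static 4 h at 37 °C with compound, 1 h detection. Measured by: luminescent adenylate kinase detection reagent. Read-out: signal increase indicating cell lysis. Benchmarks: Clomiphene.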
Wnt act: Wnt/beta-catenin pathway activation. Wnt/beta-catenin reporter cell assay, activator, plate reader. 300,000 compounds, 1.2% hits. activation, % at 9.35 µM; in the data active = activation above about 30%, passing the limit was not always enough; inconclusive = no clear call, values can overlap the other calls;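 note: 0% = neutral control wells and 100% = positive control wells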
* hit, by the source's call; ? = inconclusive; / = not tested or not shown; [ ] = dose if it differs, or a comment. An excerpt weighted towards active compounds, which were near 3.5% of everything screened.

SMILES	ERAP1 HTS inh	HIV Env fusion	esBAF inh	MITF act	Cneo AK release	Wnt act
CCc1ccc(NC(=O)c2noc3c2CCc2ccccc2-3)cc1	/	-87	29	/	6	33*
Cc1cc(NC(=O)CSc2cn(CCNC(=O)c3ccccc3)c3ccccc23)no1	/	/	47*	2	-1	/
COc1ccc(S(=O)(=O)Nc2cccc3c2O[C@H](CN(C)S(=O)(=O)c2c(C)noc2C)[C@@H](C)CN([C@@H](C)CO)C3=O)cc1	3	/	/	/	/	/
COc1cc(-c2c(-c3cc(OC)c(OC)c(OC)c3)noc2C)ccc1F	0	68*	/	/	/	-19
Cc1nnc(SCc2ccccc2)nc1-c1ccccc1	/	-46	83*	88*	-10	?
C[C@@H]1CN([C@@H](C)CO)C(=O)c2cc(NS(=O)(=O)c3ccccc3)ccc2O[C@H]1CN(C)C(=O)Nc1cccc2ccccc12	0	-17[16.7 µM]	2	/	1	/
O=c1oc(/C=C/c2ccccc2)nc2sc3c(c12)CCC3	/	-85	/	105*	0	6
C[C@@H]1CCCCO[C@H](CN(C)Cc2ccc3c(c2)OCO3)[C@H](C)CN([C@@H](C)CO)C(=O)c2cc(NC(=O)Cc3ccccc3)ccc2O1	/	-21[16.7 µM]	6	/	1	/
CC(=O)Nc1ccc2c(c1)Cc1ccc(Cl)cc1-2	3	-20	46*	46	3	13
O=C(Nc1cccnc1)c1cc(-c2cc(Cl)ccc2O)n[nH]1	-2	-80	/	?	/	38*
CO[C@@H]1CN(C)C(=O)c2cc(NC(C)=O)ccc2OC[C@@H](C)N(CC2CCCCC2)C[C@@H]1C	/	-17[16.7 µM]	3	/	-1	/
O=[N+]([O-])c1cc(/C=N/N2CCCCC2)ccc1Cl	-2	-27	/	99*	/	10
Cc1ccc(S(=O)(=O)N(C)Cc2ccc(C(=O)N/N=C/c3ccc(OC(F)F)cc3OC(F)F)cc2)cc1	-3	66*	/	-51	1	0
COc1ccccc1C(=O)N1C[C@H]2[C@@H](c3ccccc31)[C@H](CO)N2C(=O)Nc1ccccc1	2	/	-5	/	1	/
O=[N+]([O-])c1cccc(COc2cccc(CN3CCCC3)c2)c1	/	60*	6	1	1	-4
Cc1ccccc1S(=O)(=O)N1CC[C@@H]2[C@@H](CO)N(C)c3ccc(-c4cccc(F)c4)cc3[C@@H]21	/	/	3	/	-16	/
C[C@H]1Cn2cnc(C(=O)N3CCN(c4ccccc4)CC3)c2C(=O)N1	-2	88*	/	/	/	-3
COc1cccc(S(=O)(=O)N2C[C@@H](O)COC[C@@H]3O[C@@H](CC(=O)N4CCN(C)CC4)CC[C@H]32)c1	2	/	-6	/	-5	/
CC1=NN(c2ccccc2)C(=O)C1N=Nc1ccc(N)cc1 (centres undefined)	/	/	26	13	0	/
CN(CC(=O)Nc1ccccc1C(F)(F)F)C(=O)CSc1nnnn1C	3	-13	0	6	0	0
C[C@@H]1CN([C@H](C)CO)C(=O)c2cc(NC(=O)Nc3ccc(F)cc3)ccc2O[C@@H](C)CCCCO[C@@H]1CN(C)Cc1ccc(Cl)c(Cl)c1	3	8[16.7 µM]	2	/	-8	/
O=C(N[C@H]1CC[C@H](CCNS(=O)(=O)Cc2ccccc2)O[C@H]1CO)c1cnccn1	/	-18[16.7 µM]	3	/	52	/
Nc1cc(=O)[nH]c(SCCOc2ccccc2)n1	-3	2	/	-9	/	-1
C/C=C/c1ccc(OCC(=O)OCc2csc(Nc3ccc(C)cc3)n2)c(OC)c1	2	-28	/	36	/	-1
CCn1cc(SCC(=O)Nc2cc(C)on2)c2ccccc21	3	11	-1	2	13	3
SMILES	ERAP1 HTS inh	HIV Env fusion	esBAF inh	MITF act	Cneo AK release	Wnt act
Cc1noc(C)c1S(=O)(=O)N(C)C[C@@H]1OCCCC[C@H](C)Oc2ccc(NS(=O)(=O)c3cccs3)cc2C(=O)N([C@@H](C)CO)C[C@H]1C	2	-23[16.7 µM]	3	/	-4	/
O=C(Nc1ccc(N2CCN(C(=O)c3ccc(Cl)cc3)CC2)cc1)c1ccc2c(c1)OCCO2	/	86*	-10	-73	2	8
CCN(CC(=O)Nc1ccc2c(c1)OCCO2)C(=O)/C=C/c1cccc(Br)c1	-5	-33	63*	53	-1	17
C[C@H](CO)N1C[C@H](C)[C@H](CN(C)C(=O)Nc2cccc3ccccc23)Oc2ccc(NC(=O)Nc3ccc4c(c3)OCO4)cc2CC1=O	-1	17[16.7 µM]	1	/	1	/
CSc1ccccc1NC(=O)c1cc(-c2ccco2)on1	1	-2	28	25	-3	10
CCC(=O)N1[C@H](C(=O)NC2CCCC2)[C@@H](CO)[C@@H]2Cn3c(ccc(C4=CCCC4)c3=O)[C@@H]21	3	/	-5	/	35	/
O=[N+]([O-])c1ccc2nc(/C=C/c3ccc(Cl)cc3)[nH]c2c1	/	-61	47*	27	-2	13
